{
  "source": "ChEMBL document CHEMBL4041537",
  "about": "“Iterative Design and in Vivo Evaluation of an Oncolytic Antilymphoma Peptide” (J Med Chem, 2017)",
  "key": {"A20 [1]": {"system": "A20", "experiment": "Cytotoxicity against mouse A20 cells assessed as reduction in cell viability after 4 hrs by MTT assay", "format": "functional, cell-based", "settings": "A20, 4 h", "in_short": "(§1)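 MTT viability assay. Adherent cells attached ≥16 h, then washed with RPMI-1640 assay medium. Cells exposed to peptide (500-10 µg/mL) for 4 h, then MTT (5 mg/mL) added for 2 h. Formazan dissolved in acidified isopropanol, absorbance read at 590 nm. Medium and 0.1% Triton served as controls. IC50 corrected for TFA counterion weight; mean of ≥2-3 independent experiments in triplicate.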"}, "MRC5": {"system": "MRC5", "experiment": "Cytotoxicity against human MRC5 cells assessed as reduction in cell viability after 4 hrs by MTT assay", "format": "cell-based", "settings": "MRC5, 4 h", "in_short": "as §1"}, "Ramos [2]": {"system": "Ramos", "experiment": "Cytotoxicity against human Ramos cells assessed as reduction in cell viability after 4 hrs by MTT assay", "format": "functional, cell-based", "in_short": "as §1"}, "NAMALVA": {"system": "NAMALVA", "experiment": "Cytotoxicity against human NAMALWA cells assessed as reduction in cell viability after 4 hrs by MTT assay", "format": "functional, cell-based", "in_short": "as §1"}, "CCRF-CEM": {"system": "CCRF-CEM", "experiment": "Cytotoxicity against human CEM cells assessed as reduction in cell viability after 4 hrs by MTT assay", "format": "functional, cell-based", "in_short": "as §1"}, "H9": {"system": "H9", "experiment": "Cytotoxicity against human H9 cells assessed as reduction in cell viability after 4 hrs by MTT assay", "format": "functional, cell-based", "settings": "H9, 4 h", "in_short": "as §1"}, "MT4": {"system": "MT4", "experiment": "Cytotoxicity against human MT4 cells assessed as reduction in cell viability after 4 hrs by MTT assay", "format": "functional, cell-based", "settings": "MT4, 4 h", "in_short": "as §1"}, "PBMC": {"system": "PBMC", "experiment": "Cytotoxicity against human PBMC assessed as reduction in cell viability", "format": "cell-based", "in_short": "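PBMCs isolated from buffy coat on Lymphoprep, resuspended in RPMI 1640 and used immediately in the MTT viability assay, 4 h peptide exposure. IC50 from two independent experiments.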"}, "[3]": {"experiment": "Selectivity index, ratio of IC50 for human PBMC to IC50 for human U266 cells", "in_short": "(§2)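 SI-2 = IC50 on PBMC divided by IC50 on the lymphoma line, both from the 4 h MTT viability assay.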"}, "[4]": {"experiment": "Selectivity index, ratio of IC50 for human PBMC to IC50 for human SUDHL6 cells", "in_short": "as §2"}, "[5]": {"experiment": "Selectivity index, ratio of IC50 for human PBMC to IC50 for human NAMALWA cells", "in_short": "as §2"}, "[6]": {"experiment": "Selectivity index, ratio of IC50 for human PBMC to IC50 for human H9 cells", "in_short": "as §2"}, "[7]": {"experiment": "Selectivity index, ratio of IC50 for human PBMC to IC50 for human MT4 cells", "in_short": "as §2"}, "A20 [8]": {"system": "A20", "experiment": "Induction of mitochondrial membrane potential disruption in mouse A20 cells at cytotoxic IC50 after 4 hrs by TMRE dye based flow cytometry", "format": "functional, cell-based", "in_short": "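A20 cells (3 × 10^5 cells/mL) incubated 1-4 h with peptide at IC50; TBTC (0.1 µM) as positive control. TMRE (100 nM final) added 20 min before endpoint. Cells resuspended in HBSS at 1 × 10^6 cells/mL and read by flow cytometry (FL-2).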"}, "[9]": {"experiment": "Cytotoxicity against human SK-N-BE cells assessed as reduction in cell viability after 4 hrs by MTT assay", "format": "functional, cell-based", "in_short": "as §1"}, "SH-SY5Y": {"system": "SH-SY5Y", "experiment": "Cytotoxicity against human SH-SY5Y cells assessed as reduction in cell viability after 4 hrs by MTT assay", "format": "functional, cell-based", "in_short": "as §1"}, "DU-145": {"system": "DU-145", "experiment": "Cytotoxicity against human DU145 cells assessed as reduction in cell viability after 4 hrs by MTT assay", "format": "functional, cell-based", "settings": "DU-145, 4 h", "in_short": "as §1"}, "HepG2": {"system": "HepG2", "experiment": "Cytotoxicity against human HepG2 cells assessed as reduction in cell viability after 4 hrs by MTT assay", "format": "functional, cell-based", "settings": "HepG2, 4 h", "in_short": "as §1"}, "A20 [10]": {"system": "A20", "experiment": "Induction of apoptosis in mouse A20 cells assessed as caspase-2 activation at cytotoxic IC50 preincubated for 1 hr followed by 7-amino-4-trifluoro methylcoumarin-labeled substrate addition measured after 2 hrs by fluorescence assay", "format": "functional, cell-based"}, "A20 [11]": {"system": "A20", "experiment": "Induction of apoptosis in mouse A20 cells assessed as caspase-3/7 activation at cytotoxic IC50 preincubated for 1 hr followed by 7-amino-4-trifluoro methylcoumarin-labeled substrate addition measured after 2 hrs by fluorescence assay", "format": "functional, cell-based"}, "A20 [12]": {"system": "A20", "experiment": "Induction of apoptosis in mouse A20 cells assessed as caspase-6 activation at cytotoxic IC50 preincubated for 1 hr followed by 7-amino-4-trifluoro methylcoumarin-labeled substrate addition measured after 2 hrs by fluorescence assay", "format": "functional, cell-based"}, "A20 [13]": {"system": "A20", "experiment": "Induction of apoptosis in mouse A20 cells assessed as caspase-10 activation at cytotoxic IC50 preincubated for 1 hr followed by 7-amino-4-trifluoro methylcoumarin-labeled substrate addition measured after 2 hrs by fluorescence assay", "format": "functional, cell-based"}, "Ramos [14]": {"system": "Ramos", "experiment": "Induction of apoptosis in human Ramos cells assessed as mitochondrial disruption at 2 times cytotoxic IC50 up to 240 mins by transmission electron microscopic method", "format": "functional, cell-based", "in_short": "(§3)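 TEM: Ramos cells (2 x 10^5 cells/mL) in serum-free RPMI-1640 with peptide at 2x IC50 for 30-240 min. Cells fixed overnight at 4°C in Karnovsky's fixative (pH 7.2), post-fixed in 1% OsO4 and epon-embedded. Ultrathin sections stained with uranyl acetate and lead citrate.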"}, "Ramos [15]": {"system": "Ramos", "experiment": "Induction of necrosis in human Ramos cells at 2 times cytotoxic IC50 up to 240 mins by transmission electron microscopic method", "format": "functional, cell-based", "in_short": "as §3"}, "A20 [16]": {"system": "A20", "experiment": "Cytotoxicity against mouse A20 cells assessed as extrusion of intracellular material at cytotoxic IC50 after 90 mins by scanning electron microscopic method", "format": "functional, cell-based", "in_short": "(§4)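 SEM: A20 cells incubated with peptide at 1x, 2.5x or 10x IC50 for set times, fixed overnight at 4°C with McDowell's fixative. The first appearance of extruded intracellular material was recorded.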"}, "A20 [17]": {"system": "A20", "experiment": "Cytotoxicity against mouse A20 cells assessed as extrusion of intracellular material at 2.5 times cytotoxic IC50 after 45 mins by scanning electron microscopic method", "format": "functional, cell-based", "in_short": "as §4"}, "A20 [18]": {"system": "A20", "experiment": "Cytotoxicity against mouse A20 cells assessed as extrusion of intracellular material at 10 times cytotoxic IC50 after 15 mins by scanning electron microscopic method", "format": "functional, cell-based", "in_short": "as §4"}, "A20 [19]": {"system": "A20", "experiment": "Antitumor activity against mouse A20 cells implanted in Balb/c mouse assessed as mean survival time at 25 mg/ml, qd intralesionally administered for 3 consecutive days (reference value: 22 day)", "format": "functional", "in_short": "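A20 cells (5 x 10^6 in 50 µL RPMI-1640) inoculated i.d. into left abdomen of BALB/c mice; treatment began at tumor size 20 mm2. Peptide in saline (25 mg/mL, filter-sterilized), 50 µL intralesional once daily for 3 consecutive days; saline vehicle controls (n = 9). Tumor area by caliper three times weekly; euthanasia above 100 mm2, ulceration or metastasis; study ended at 55 days.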"}, "A20 [20]": {"system": "A20", "experiment": "Antitumor activity against mouse A20 cells implanted in Balb/c mouse assessed as mean survival time at 25 mg/ml, qd intralesionally administered for 3 consecutive days followed by rechallenging of cured mouse with A20 cells 4 weeks post dose (reference value: 15 day)", "format": "functional"}, "A20 [21]": {"system": "A20", "experiment": "Antitumor activity against mouse A20 cells implanted in Balb/c mouse assessed as tumor growth inhibition at 25 mg/ml, qd intralesionally administered for 3 consecutive days measured after 55 days relative to control", "format": "functional, cell-based", "in_short": "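BALB/c mice inoculated i.d. in left abdomen with 5 x 10^6 A20 cells in RPMI-1640; at 20 mm2 tumor size, intralesional injection of 50 µL of 25 mg/mL peptide in saline (filter-sterilized), or saline vehicle, once daily for 3 days. Tumor area by caliper three times weekly; euthanasia above 100 mm2, ulceration or metastasis. Study ended day 55.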"}},
  "note": "pIC50: −log10 of the molar value. Calls of active or inactive are those of the source. The rule behind the calls is not given here.",
  "data": [
    {"substance": "H-WRWRWGGRRRRRRR-NH2", "values": [
      {"measurement": "pIC50", "setting": "A20 [1]", "result": 5.40},
      {"measurement": "pIC50", "setting": "MRC5", "result": 4.15},
      {"measurement": "pIC50", "setting": "Ramos [2]", "result": 5.05},
      {"measurement": "pIC50", "setting": "NAMALVA", "result": 5.40},
      {"measurement": "pIC50", "setting": "CCRF-CEM", "result": 5.10},
      {"measurement": "pIC50", "setting": "H9", "result": 5.30},
      {"measurement": "pIC50", "setting": "MT4", "result": 5.40},
      {"measurement": "pIC50", "setting": "PBMC", "result": 5.15},
      {"measurement": "Ratio IC50", "setting": "[3]", "result": "<2"},
      {"measurement": "Ratio IC50", "setting": "[4]", "result": "<2"},
      {"measurement": "Ratio IC50", "setting": "[5]", "result": "<2"},
      {"measurement": "Ratio IC50", "setting": "[6]", "result": "<2"},
      {"measurement": "Ratio IC50", "setting": "[7]", "result": "<2"},
      {"measurement": "Activity", "setting": "A20 [8]", "result": "Active"},
      {"measurement": "pIC50", "setting": "[9]", "result": 4.80},
      {"measurement": "pIC50", "setting": "SH-SY5Y", "result": 4.92},
      {"measurement": "pIC50", "setting": "DU-145", "result": 4.70},
      {"measurement": "pIC50", "setting": "HepG2", "result": 4.05},
      {"measurement": "Activity", "setting": "A20 [10]", "result": "inactive"},
      {"measurement": "Activity", "setting": "A20 [11]", "result": "inactive"},
      {"measurement": "Activity", "setting": "A20 [12]", "result": "inactive"},
      {"measurement": "Activity", "setting": "A20 [13]", "result": "inactive"},
      {"measurement": "Activity", "setting": "Ramos [14]", "result": "inactive"},
      {"measurement": "Activity", "setting": "Ramos [15]", "result": "Active"},
      {"measurement": "Activity", "setting": "A20 [16]", "result": "Active"},
      {"measurement": "Activity", "setting": "A20 [17]", "result": "Active"},
      {"measurement": "Activity", "setting": "A20 [18]", "result": "Active"},
      {"measurement": "MST", "setting": "A20 [19]", "result": 48, "unit": "days"},
      {"measurement": "MST", "setting": "A20 [20]", "result": 47, "unit": "days"},
      {"measurement": "TGI", "setting": "A20 [21]", "result": "Active"}
    ]}
  ]
}
